Experimental data: ChEMBL document CHEMBL1123889, “Improved synthesis and antitumor activity of 1-deazaadenosine” (J Med Chem, 1987)

What was measured:
Mus musculus [1] = assay: Antitumor activity against leukemia P388/DX cells at 6.3 mg/kg/day expressed as mean survival of treated mice (T) to untreated (C) was reported; format: functional
Outline: (§1)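 BDF1 mice given 10^6 doxorubicin-resistant P388 cells ip; the line was kept by weekly ip passage with doxorubicin. Compound was dissolved in distilled water just before use and given ip daily for 7 days from 24 h post-inoculation; 10 mice per dose. %T/C = median survival of treated/control ×100, with 125 significant. Toxicity was judged by autopsy (spleen and liver shrinkage).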

Mus musculus [2] = assay: Antitumor activity against leukemia P388/DX cells at 3.1 mg/kg/day expressed as mean survival of treated mice (T) to untreated (C) was reported; format: functional; outline: as §1
L1210 [3] = assay: Antitumor activity against leukemia L1210 cells at 25.0 mg/kg/day expressed as mean survival of treated mice (T) to untreated (C) was reported; format: functional, Mus musculus
Mus musculus [4] = assay: Antitumor activity against leukemia P388/DX cells at 12.5 mg/kg/day expressed as toxic deaths in mice was reported; 0/10 mice; format: functional; outline: as §1
KB [5] = assay: The compound was tested in vitro for antitumor activity(50% inhibition of tumor cell growth) against KB human cell lines after 144 hr; format: functional; settings: read-out: ID50 (the source's name)
Outline: (§2)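 5 × 10^5 exponentially growing cells exposed to varying drug concentrations for 144 h, then counted with a Coulter counter. ID50 is the drug concentration in culture medium giving 50% inhibition of cell growth versus untreated controls.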

KB [6] = assay: The compound was tested in vitro for antitumor activity(50% inhibition of tumor cell growth) against KB human cell lines after 72 hr; format: functional; settings: read-out: ID50 (the source's name)
Outline: (§3)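 5 × 10^5 exponentially growing human tumour cells were exposed to a range of drug concentrations for the stated time (72 or 144 h), then counted on a Coulter counter. ID50 is the concentration in the culture medium giving 50% inhibition of cell growth relative to untreated controls.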

L1210 [7] = assay: Antitumor activity against leukemia L1210 cells at 25.0 mg/kg/day expressed as Number of mice died for toxicity to number of treated mice; 6/10 mice; format: organism-based; settings: mouse, in vivo
Mus musculus [8] = assay: Antitumor activity against leukemia P388/DX cells at 3.1 mg/kg/day expressed as toxic deaths in mice was reported; 0/10 mice; format: functional; outline: as §1
L1210 [9] = assay: Antitumor activity against leukemia L1210 cells at 6.3 mg/kg/day expressed as Number of mice died for toxicity to number of treated mice; 0/10 mice; format: functional, Mus musculus
L1210 [10] = assay: Antitumor activity against leukemia L1210 cells at 12.5 mg/kg/day expressed as mean survival of treated mice (T) to untreated (C) was reported; format: functional, Mus musculus
HeLa [11] = assay: The compound was tested in vitro for antitumor activity(50% inhibition of tumor cell growth) against HeLa human cell lines after 72 hr; format: functional; settings: read-out: ID50 (the source's name); outline: as §3
Mus musculus [12] = assay: Antitumor activity against leukemia P388/DX cells at 12.5 mg/kg/day expressed as mean survival of treated mice (T) to untreated (C) was reported; format: functional; outline: as §1
L1210 [13] = assay: (§4) The compound was tested in vitro for antitumor activity(50% inhibition of tumor cell growth) against the L1210 murine cell lines after 72 hours; format: functional; settings: Mus musculus, L1210, 72 h; read-out: ID50 (the source's name)
Outline: (§5)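 Murine leukemia cells (P388, the doxorubicin-resistant subline P388/DX, or L1210) were grown as suspension cultures in 1640 medium with 10% fetal calf serum, 20 µM 2-mercaptoethanol, […] and antibiotics, at 37 °C in humidified 5% CO2. 5 × 10^5 exponentially growing cells were exposed to a range of drug concentrations for 72 h, then Coulter-counted. ID50 is the concentration giving 50% growth inhibition versus untreated controls.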

Mus musculus [14] = assay: Antitumor activity against leukemia P388/DX cells at 6.3 mg/kg/day expressed as toxic deaths in mice was reported; 0/10 mice; format: functional; outline: as §1
P388 [15] = assay: (§6) The compound was tested in vitro for antitumor activity(50% inhibition of tumor cell growth) against the P388 murine cell lines after 72 hours; format: functional; settings: Mus musculus, P388, 72 h; read-out: ID50 (the source's name); outline: as §5
HeLa [16] = assay: The compound was tested in vitro for antitumor activity(50% inhibition of tumor cell growth) against HeLa human cell lines after 144 hr; format: functional; settings: read-out: ID50 (the source's name); outline: as §2
L1210 [17] = assay: Antitumor activity against leukemia L1210 cells at 6.3 mg/kg/day expressed as mean survival of treated mice (T) to untreated (C) was reported; format: functional, Mus musculus
Mus musculus [18] = species on record: Mus musculus; assay: (§7) The compound was tested in vitro for antitumor activity(50% inhibition of tumor cell growth) against the P388/doxorubicin resistant murine cell lines after 72 hours; format: functional; settings: P388, 72 h, read-out: ID50 (the source's name); outline: as §5
L1210 [19] = assay: Antitumor activity against leukemia L1210 cells at 12.5 mg/kg/day expressed as Number of mice died for toxicity to number of treated mice; 0/10 mice; format: functional, Mus musculus
Mus musculus [20] = assay: Antitumor activity against leukemia P388/DX cells at 300.0 mg/kg/day expressed as toxic deaths in mice was reported; 8/20 mice; settings: in vivo
Mus musculus [21] = assay: Antitumor activity against leukemia P388/DX cells at 150.0 mg/kg/day expressed as toxic deaths in mice was reported; 2/20 mice; settings: in vivo
L1210 [22] = assay: Antitumor activity against leukemia L1210 cells at 75.0 mg/kg/day expressed as mean survival of treated mice (T) compared to untreated (C) was reported; format: functional, Mus musculus
Mus musculus [23] = assay: Antitumor activity against leukemia P388/DX cells at 300.0 mg/kg/day expressed as mean survival of treated mice (T) to untreated (C) was reported; format: functional
Outline: (§8)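 BDF1 mice given 10^6 doxorubicin-resistant P388 cells ip. Compound was dissolved in distilled water just before use and given ip daily for 9 days from 24 h post-inoculation. %T/C = median survival of treated/control ×100, with 125 significant. Toxic deaths were judged by gross autopsy, mainly from reduced spleen and liver size.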

Mus musculus [24] = assay: Antitumor activity against leukemia P388/DX cells at 100.0 mg/kg/day expressed as mean survival of treated mice (T) to untreated (C) was reported; format: functional; outline: as §8
L1210 [25] = assay: Antitumor activity against leukemia L1210 cells at 150.0 mg/kg/day expressed as Number of mice died for toxicity to number of treated mice; 0/10 mice; format: functional, Mus musculus
Mus musculus [26] = assay: Antitumor activity against leukemia P388/DX cells at 100.0 mg/kg/day expressed as toxic deaths in mice was reported; 0/10 mice; format: functional; outline: as §8
L1210 [27] = assay: Antitumor activity against leukemia L1210 cells at 150.0 mg/kg/day expressed as mean survival of treated mice (T) to untreated (C) was reported; format: functional, Mus musculus
Mus musculus [28] = assay: Antitumor activity against leukemia P388/DX cells at 150.0 mg/kg/day expressed as mean survival of treated mice (T) to untreated (C) was reported; format: functional; outline: as §8
L1210 [29] = assay: Antitumor activity against leukemia L1210 cells at 75.0 mg/kg/day expressed as Number of mice died for toxicity to number of treated mice; 0/10 mice; format: functional, Mus musculus
L1210 [30] = assay: as §4; format: functional; settings: Mus musculus, L1210, 72 h; read-out: ID50 (the source's name); remark: listed apart in the source
Outline: (§9)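 Suspension cultures were grown in 1640 medium with 10% fetal calf serum, 20 µM 2-mercaptoethanol, […] and antibiotics at 37 °C in 5% CO2. 5×10^5 exponentially growing cells were exposed to varying drug concentrations for 72 h, then counted with a Coulter counter. ID50 is the concentration giving 50% growth inhibition versus untreated controls.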

Mus musculus [31] = species on record: Mus musculus; assay: as §7; format: functional; settings: P388, 72 h, read-out: ID50 (the source's name); outline: as §9; remark: listed apart in the source
P388 [32] = assay: as §6; format: functional; settings: Mus musculus, P388, 72 h; read-out: ID50 (the source's name); outline: as §9; remark: listed apart in the source

## Nc1ccnc2c1ncn2[C@@H]1O[C@H](CO)[C@@H](O)[C@H]1O
Mus musculus [1]
  T/C: 106%
Mus musculus [2]
  T/C: 106%
L1210 [3]
  T/C: 88%
Mus musculus [4]
  Activity: 0
KB [5]
  IC50: 0.6 µM
KB [6]
  IC50: 0.3 µM
L1210 [7]
  Activity: 6
Mus musculus [8]
  Activity: 0
L1210 [9]
  Activity: 0
L1210 [10]
  T/C: 113%
HeLa [11]
  IC50: 1.2 µM
Mus musculus [12]
  T/C: 111%
L1210 [13]
  IC50: 1.8 µM
Mus musculus [14]
  Activity: 0
P388 [15]
  IC50: 1.1 µM
HeLa [16]
  IC50: 1.2 µM
L1210 [17]
  T/C: 100%
Mus musculus [18]
  IC50: 0.4 µM
L1210 [19]
  Activity: 0

## O=[N+]([O-])c1ccnc2c1ncn2C1O[C@H](CO)[C@@H](O)[C@H]1O (some centres not stated)
KB [5]
  IC50: 13.1 µM
Mus musculus [20]
  Activity: 8
Mus musculus [21]
  Activity: 2
KB [6]
  IC50: 33.8 µM
L1210 [22]
  T/C: 106%
Mus musculus [23]
  T/C: 22%
Mus musculus [24]
  T/C: 95%
L1210 [25]
  Activity: 0
Mus musculus [26]
  Activity: 0
L1210 [27]
  T/C: 106%
HeLa [11]
  IC50: 64.1 µM
L1210 [13]
  IC50: 11.8 µM
P388 [15]
  IC50: 12.5 µM
HeLa [16]
  IC50: 27 µM
Mus musculus [28]
  T/C: 97%
Mus musculus [18]
  IC50: 8.1 µM
L1210 [29]
  Activity: 0

## Nc1ncnc2c1ncn2[C@@H]1O[C@H](CO)[C@@H](O)[C@H]1O [ADENOSINE]
KB [5]
  IC50: 25.4 µM
KB [6]
  IC50: 89.8 µM
HeLa [11]
  IC50: 46 µM
L1210 [13]
  IC50: 23.6 µM
P388 [15]
  IC50: 12.7 µM
HeLa [16]
  IC50: 27.7 µM
Mus musculus [18]
  IC50: 10.8 µM

## Nc1ccn([C@@H]2O[C@H](CO)[C@@H](O)[C@@H]2O)c(=O)n1 [CYTARABINE]
KB [5]
  IC50: 1.1 µM
KB [6]
  IC50: 1 µM
HeLa [11]
  IC50: 0.6 µM
L1210 [13]
  IC50: 0.02 µM
P388 [15]
  IC50: 0.02 µM
HeLa [16]
  IC50: 0.1 µM
Mus musculus [18]
  IC50: 0.01 µM

## O=c1[nH]cc(F)c(=O)[nH]1 [FLUOROURACIL]
L1210 [30]
  IC50: 0.4 µM
KB [5]
  IC50: 2 µM
Mus musculus [31]
  IC50: 0.1 µM
KB [6]
  IC50: 13.8 µM
P388 [32]
  IC50: 0.3 µM
HeLa [11]
  IC50: 6.1 µM
HeLa [16]
  IC50: 0.8 µM
